# dFosB act: activators of mouse delta FosB homodimer; purified delta FosB, TAMRA-CDK5 oligo fluorescence polarization; percent of positive-control signal above neutral wells; activation, % at 25 µM; 340,000 tested, 0.99% active; AID 493131;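 active means mean activation above about 17%, with every replicate also reaching it, limit read from the data, passing the limit was not always enough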
# SR-BI DiI-HDL act: SR-BI HDL lipid transfer activation; activation, % at 12.5 µM; 320,000 tested, 0.096% active; AID 504775; CHO ldlA[mSR-BI] cells, DiI-HDL uptake fluorescence, 3 h; 100 = double the neutral-control signal;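 active means mean replicate activation of at least 60% and every replicate at or above 60%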;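 further: 0% = median plate neutral-control signal and 100% = twice that signal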
#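 Test system: SR-BI-overexpressing, LDLR-lacking CHO cells. Measured by: DiI fluorescence, bottom read. Medium: Ham's F12 with 0.5% BSA, HEPES 25 mM, pH 7.4. Timing: 3 h uptake period with compound, 37 °C.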
# PvdQ inh: P. aeruginosa PvdQ acylase inhibition. 340,000 tested, 0.063% active. purified PvdQ acylase, fluorescence plate reader. inhibition, % at 10 µM; in the data active means inhibition above about 30%, passing the limit was not always enough;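 further: 0% = vehicle neutral wells and 100% = reference inhibitor wells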
# SR-BI DiI inh: mouse SR-BI HDL lipid transfer inhibition | Q61009 | ldlA[mSR-BI] CHO cells, DiI-HDL uptake fluorescence, 3 h | inhibition, % at 12.5 µM | 320,000 tested, 0.96% active | AID 488896;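 active means mean replicate inhibition of at least 70% and a set share of replicates each scoring 70 or more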;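 further: 0% = median of neutral control wells and 100% = median of positive control wells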
# Target sequence (Q61009 whole entry, looked up): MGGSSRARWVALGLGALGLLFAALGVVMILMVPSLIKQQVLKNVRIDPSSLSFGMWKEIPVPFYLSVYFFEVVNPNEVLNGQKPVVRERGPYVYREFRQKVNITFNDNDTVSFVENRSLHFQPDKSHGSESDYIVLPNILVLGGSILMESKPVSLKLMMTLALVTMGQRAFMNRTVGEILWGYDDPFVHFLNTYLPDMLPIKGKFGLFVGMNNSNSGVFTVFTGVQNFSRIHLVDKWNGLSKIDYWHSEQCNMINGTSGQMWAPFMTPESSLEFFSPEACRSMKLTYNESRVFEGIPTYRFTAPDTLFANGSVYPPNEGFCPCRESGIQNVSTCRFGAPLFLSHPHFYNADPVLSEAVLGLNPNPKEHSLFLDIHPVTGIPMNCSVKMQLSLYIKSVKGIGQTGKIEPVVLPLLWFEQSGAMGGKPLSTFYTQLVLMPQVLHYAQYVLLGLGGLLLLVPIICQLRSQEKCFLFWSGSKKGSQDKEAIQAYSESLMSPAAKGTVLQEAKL
# RAD54 branch: inhibitors of human RAD54 branch migration | inhibition, % at 10.4 µM | RAD54 Holliday junction branch migration, FAM/BHQ fluorescence | AID 602329 | 360,000 tested, 0.14% active;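 active means mean normalized replicate activity at least 40 and at least half of replicates scoring 40 or more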;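 further: 0% = median of neutral control wells and 100% = median of positive control wells; inhibitors cause a drop in the FAM fluorescence signal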
# S100A4 inh HTS: blocks human S100A4 binding to myosin IIA peptide. inhibition, % at 10.7 µM. P26447. 360,000 tested, 0.14% active. S100A4/TAMRA-MyoIIA peptide fluorescence polarization. AID 652163;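 active means mean inhibition of at least 70% across replicates, with every replicate also reaching that level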
# Target sequence (P26447 whole entry, looked up): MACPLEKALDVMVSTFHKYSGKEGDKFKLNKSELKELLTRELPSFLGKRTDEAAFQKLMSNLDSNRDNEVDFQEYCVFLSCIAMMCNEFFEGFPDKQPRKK
#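 Material: human S100A4 monomer with TAMRA-labelled myosin IIA peptide; buffer or medium: HEPES pH 7.2 with CaCl2, KCl, NaCl, DTT, Triton; compound dosing: one concentration per compound; schedule: 5 min incubation before reading; benchmarks: neutral control DMSO, positive control TFP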
# The depositor's hits bear a star; · = no result given. A selection: hits, their analogues and other compounds. The true share with any hit is near 1.6%.
SMILES,dFosB act,SR-BI DiI-HDL act,PvdQ inh,SR-BI DiI inh,RAD54 branch,S100A4 inh HTS
CCCNC(=O)N1C[C@@H](C)[C@@H](OC)CN(C)C(=O)c2ccc(NS(C)(=O)=O)cc2OC[C@H]1C,·,·,·,·,0,7
O=C(C[C@H]1C[C@@H]2c3cc(NC(=O)Cc4ccncc4)ccc3O[C@@H]2[C@H](CO)O1)NCC1CC1,·,·,·,·,-6,-1
O=C(NCc1ccc(F)cc1)[C@H]1[C@H](CO)[C@H]2Cn3c(cccc3=O)[C@@H]1N2C(=O)C1CC1,·,·,·,·,·,0
C[C@@H](NC(=O)C[C@@H]1C[C@H]2c3cc(NC(=O)c4cccnc4)ccc3O[C@H]2[C@@H](CO)O1)c1ccccc1,·,·,·,·,-12,12
Cc1cc(C)nc(SCC(=O)OC(C)C(=O)Nc2ccccc2)n1 (centres undefined),-5,62*,-14,-62,-4,4
S=C1Cc2ccccc2N1,-15,-97,-8,97*,9,0
COc1ccccc1/C=N/NC(=O)C(=O)Nc1ccccc1OC(F)(F)C(F)F,3,-55,-6,55,7,0
CC(=O)Nc1ccc2c(c1)C(=O)N(C)[C@@H]1CC[C@@H](CC(=O)NCCCN3CCOCC3)O[C@@H]1CO2,·,·,·,·,1,12
CSc1nnc(Cc2cc(=O)[nH]c(=O)[nH]2)n1-c1cc(C)ccc1C,-2,70*,4,-70,-3,·
O=C(CN1CCCc2ccccc21)N/N=C/c1c(O)ccc2ccccc12,-5,195*,5,-195,·,8
CCOC(=O)C1=C(C)NC(=S)NC1c1ccc(OCC(=O)N2CCCCC2)cc1 (centres undefined),-11,-73,-8,73*,-7,0
COc1ccc(-c2ccc3c(c2)S(=O)(=O)c2cccc(C(=O)NCCOc4ccccc4)c2C3=O)cc1OC,-4,-73,-14,73*,-8,·
Cc1nn(C)cc1NC(=O)C[C@H]1CC[C@@H]2[C@H](COc3ccc(NC(=O)NC(C)C)cc3C(=O)N2C)O1,·,·,·,·,-2,-1
COc1cccc(-n2nnc3c(=O)n(CC(=O)Nc4ccccc4C)cnc32)c1,1,5,-13,-5,11,0
Cc1ccc(S(=O)(=O)N2CCC(C(=O)NNC(=O)c3ccccc3O)CC2)cc1C,1,-72,-5,72*,·,19
C[C@H](O)C#Cc1cnc2c(c1)C(=O)N([C@@H](C)CO)C[C@@H](C)[C@H](CN(C)C(=O)Cc1ccncc1)O2,·,·,·,·,6,-4
Cc1cc(Nc2ccc3c(c2)OCCO3)c2ccccc2n1,7,-10,-11,10,·,1
COc1cc(C(=O)Nc2nccs2)ccc1OCc1c(C)noc1C,-9,-76,-24,76*,-10,7
COc1cc(NC(=O)COc2ccc([N+](=O)[O-])cc2)ccc1NC(=O)c1ccco1,·,·,·,·,10,-2
COc1ccc(CN(C)C[C@H]2OCCCC[C@H](C)Oc3ccc(NS(=O)(=O)c4ccc(F)cc4)cc3C(=O)N([C@H](C)CO)C[C@H]2C)cc1,·,·,·,·,0,-6
O=C(Cc1ccccc1)NCCCc1ccccc1,-3,9,-12,-9,-2,·
O=C(NNC(=S)NC1CCCCC1)c1ccccc1O,-6,-118,-10,118*,-3,4
C[C@@H]1CCCCO[C@@H](CN(C)C(=O)CCC(F)(F)F)[C@@H](C)CN([C@@H](C)CO)C(=O)c2cc(NC(=O)c3ccccc3)ccc2O1,·,·,·,·,5,97*
O=C(CN1CCOCC1)NCC[C@H]1CC[C@H](NC(=O)Nc2ccccc2)[C@H](CO)O1,·,·,·,·,1,6
O=C(C[C@@H]1C[C@H]2c3cc(NS(=O)(=O)c4ccc(F)cc4)ccc3O[C@H]2[C@H](CO)O1)NCc1ccc(Cl)cc1,·,·,·,·,-6,-7
SMILES,dFosB act,SR-BI DiI-HDL act,PvdQ inh,SR-BI DiI inh,RAD54 branch,S100A4 inh HTS
COc1ccc2c3c(n(C)c2c1)[C@H](CO)NCC31CN(Cc2cc(-c3ccccc3)on2)C1,·,·,·,·,·,-19
COc1ccc(/C=c2\s/c(=C/C(=O)c3ccc(C)cc3)[nH]c2=O)cc1OC,4,-74,-6,74*,·,·
O=[N+]([O-])c1ccc(NN=Cc2ccccc2)nc1,3,-17,7,17,·,-4
COc1cc(NC(=S)NCCc2c[nH]c3ccccc23)c(OC)cc1Cl,0,-73,3,73*,3,·
O=C(NC(C(=O)N/N=C/c1ccncc1)c1n[nH]c(=O)c2ccccc12)c1ccccc1 (centres undefined),-12,·,6,·,·,-7
COc1cc(C(=O)Nc2ccc3c(c2)CCCN3C(=O)c2ccco2)c([N+](=O)[O-])cc1OC,1,-76,1,76*,-6,1
CC=Cc1ccc2n(c1=O)C[C@@H]1[C@@H](CO)[C@H](C(=O)NCc3ccc4c(c3)OCO4)[C@H]2N1C(C)=O (mixture of isomers),·,·,·,·,11,125*
CCc1cccc2c(C(=O)COC(=O)/C=C/c3ccc(O)c(OC)c3)c[nH]c12,-3,-76,-2,76*,1,·
Oc1ccc(Nc2nc(-c3ccccc3O)nc3ccccc23)cc1,11,-74,-9,74*,-5,-1
CCC(C)NC(=O)CSc1nnc(-c2cc(-c3ccc(C)cc3)nc3ccccc23)n1N (centres undefined),5,-86,0,86*,4,·
O=S(=O)(N[C@@H]1CC[C@H](CCn2cc(-c3ccccn3)nn2)O[C@@H]1CO)c1cccc(Cl)c1,·,·,·,·,-1,2
COc1ccc(CCNC(=O)COc2coc(CN3c4ccccc4CC3C)cc2=O)cc1OC (centres undefined),-5,-85,-5,85*,5,3
COc1ccccc1NC(=O)c1cc(-c2ccc(OC)c(OC)c2)nc2ccccc12,-6,-52,-13,52,-4,5
CCCCCn1c(=O)c(-c2nc3ccccc3[nH]2)c(O)c2ccccc21,-6,-95,-17,95*,·,-1
COc1ccc(OC)c(NC(=O)CCNC(=O)Cn2ccc3ccccc3c2=O)c1,4,·,-18,·,1,1
CCN(CC)CCOc1ccc(Br)cc1,-11,1,-12,-1,-7,·
O=C(N[C@H]1C=C[C@@H](CC(=O)N2CCc3ccccc3C2)O[C@@H]1CO)C1CCC1,·,·,·,·,1,5
COc1cc(/C=C2/NC(=O)N(CC(=O)Nc3ccc(C)cc3)C2=O)ccc1Oc1ccc([N+](=O)[O-])cn1,18*,-4,0,4,·,-1
CO[C@H]1CN(C)C(=O)c2ccc(NS(=O)(=O)c3ccc(C)cc3)cc2OC[C@H](C)N(C)C[C@@H]1C,·,·,·,·,·,9
COC(=O)c1cc(C(=O)c2ccc(Cl)cc2Cl)cn1C,0,-3,-12,3,3,·
Cc1cccc2c(N=NC(=O)c3ccc(NS(=O)(=O)c4cccs4)cc3)c(O)[nH]c12,-12,-5,-9,5,4,-15

# Screening data deposited in PubChem by Broad Institute.
